Laboratory results taken from ChEMBL document CHEMBL5303300, “EUbOPEN Chemogenomics Library - Multiplex” (2023).
“And” between values parts separate entries of the source, which are not always exact repeats. Equal entries are not always repeated.

Tested on: HEK-293T
Test: Multiplex assay against HEK293T
Type: toxicity, cell-based
Conditions: human, number of replicates 2
Summary of the method: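 Live cells were stained at seeding with Hoechst33342, BioTracker Green Microtubule Cytoskeleton Dye, MitoTracker Red and Annexin V Alexa Fluor 680. Following compound addition, they were imaged on a CQ1 microscope at 37°C and 5% CO2 and gated by CellPathfinder machine learning into Hoechst high-intensity objects or normal cells, with normal cells split into healthy, pyknosed or fragmented nuclei and pyknosed cells into mitotic or apoptotic. Tubulin, mitochondrial-mass and membrane-permeability phenotypes are per cents of healthy-nucleus cells.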

[1] = 12 h, 1 µM, compound concentration 1 uM
[2] = 12 h, 10 µM, compound concentration 10 uM
[3] = 24 h, 1 µM, compound concentration 1 uM
[4] = 24 h, 10 µM, compound concentration 10 uM
[5] = 48 h, 1 µM, compound concentration 1 uM
[6] = 48 h, 10 µM, compound concentration 10 uM

Compound: NC(=O)c1ccc(-c2nc(-c3ccc4c(c3)OCCO4)c(-c3ccccn3)[nH]2)cc1
- Population Apoptotic (%) [1]: 57% and 48%
- Population Fragmented Nuclei (%) [1]: 3%
- Population Healthy Nuclei (%) [1]: 83% and 85%
- Population Hoechst High Intensity Objects (%) [1]: 6% and 8%
- Population Membrane Permeable-Phenotype (%) [1]: 0% and 2%
- Population Mitochondria Different-Phenotype (%) [1]: 16% and 11%
- Population Mitotic Cells (%) [1]: 42% and 52%
- Population Normal (%) [1]: 93% and 91%
- Population Pyknosed Nuclei (%) [1]: 13% and 10%
- Population Tubulin-Different-Phenotype (%) [1]: 54% and 46%
- Total Cell Count [1]: 656 and 747
- Population Apoptotic (%) [2]: 46% and 38%
- Population Fragmented Nuclei (%) [2]: 3%
- Population Healthy Nuclei (%) [2]: 87% and 88%
- Population Hoechst High Intensity Objects (%) [2]: 7% and 4%
- Population Membrane Permeable-Phenotype (%) [2]: 3% and 5%
- Population Mitochondria Different-Phenotype (%) [2]: 15% and 16%
- Population Mitotic Cells (%) [2]: 53% and 61%
- Population Normal (%) [2]: 92% and 95%
- Population Pyknosed Nuclei (%) [2]: 9% and 8%
- Population Tubulin-Different-Phenotype (%) [2]: 61% and 55%
- Total Cell Count [2]: 620 and 572
- Population Apoptotic (%) [3]: 44% and 61%
- Population Fragmented Nuclei (%) [3]: 7% and 3%
- Population Healthy Nuclei (%) [3]: 85% and 87%
- Population Hoechst High Intensity Objects (%) [3]: 9% and 7%
- Population Membrane Permeable-Phenotype (%) [3]: 2% and 1%
- Population Mitochondria Different-Phenotype (%) [3]: 4% and 6%
- Population Mitotic Cells (%) [3]: 55% and 38%
- Population Normal (%) [3]: 90% and 92%
- Population Pyknosed Nuclei (%) [3]: 7% and 8%
- Population Tubulin-Different-Phenotype (%) [3]: 23% and 29%
- Total Cell Count [3]: 1205 and 941
- Population Apoptotic (%) [4]: 48% and 44%
- Population Fragmented Nuclei (%) [4]: 4% and 3%
- Population Healthy Nuclei (%) [4]: 89% and 90%
- Population Hoechst High Intensity Objects (%) [4]: 7% and 8%
- Population Membrane Permeable-Phenotype (%) [4]: 4% and 3%
- Population Mitochondria Different-Phenotype (%) [4]: 9% and 5%
- Population Mitotic Cells (%) [4]: 51% and 55%
- Population Normal (%) [4]: 92% and 91%
- Population Pyknosed Nuclei (%) [4]: 6% and 5%
- Population Tubulin-Different-Phenotype (%) [4]: 39% and 37%
- Total Cell Count [4]: 908 and 852
- Population Apoptotic (%) [5]: 14% and 25%
- Population Fragmented Nuclei (%) [5]: 16% and 11%
- Population Healthy Nuclei (%) [5]: 80% and 85%
- Population Hoechst High Intensity Objects (%) [5]: 10%
- Population Membrane Permeable-Phenotype (%) [5]: 5% and 1%
- Population Mitochondria Different-Phenotype (%) [5]: 0%
- Population Mitotic Cells (%) [5]: 85% and 74%
- Population Normal (%) [5]: 89%
- Population Pyknosed Nuclei (%) [5]: 2%
- Population Tubulin-Different-Phenotype (%) [5]: 11% and 15%
- Total Cell Count [5]: 3179 and 2277
- Population Apoptotic (%) [6]: 6% and 9%
- Population Fragmented Nuclei (%) [6]: 10% and 9%
- Population Healthy Nuclei (%) [6]: 86% and 87%
- Population Hoechst High Intensity Objects (%) [6]: 7% and 8%
- Population Membrane Permeable-Phenotype (%) [6]: 5%
- Population Mitochondria Different-Phenotype (%) [6]: 1%
- Population Mitotic Cells (%) [6]: 93% and 90%
- Population Normal (%) [6]: 92% and 91%
- Population Pyknosed Nuclei (%) [6]: 3%
- Population Tubulin-Different-Phenotype (%) [6]: 21% and 23%
- Total Cell Count [6]: 2159 and 1774
